Assay results as given in ChEMBL document CHEMBL1121406, “Synthesis, in vitro opiate activity, and intramolecular tyrosine--tryptophan distances of [4-tryptophan]enkephalin analogues. A reassessment of conformational models of enkephalin in solution” (1980).
Peptide text beside a SMILES is read from it.

Species on record: Cavia porcellus
Assay: Relative narcotic agonistic activity was performed by inhibition of electrically evoked contractions compared with [Met5]-enkephalin (100%) in guinea pig ileum
Format: functional
Set-up: scale not given: the % may be the effect or the level left
How it was run: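 Isolated guinea pig ileum; inhibition of electrically evoked contractions as agonist read-out. Single pulses of 4-ms duration at 3 to 6 V; isometric contractions recorded. Potency expressed relative to [Met5]enkephalin taken as 100%.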

Point of comparison: `COc1ccc(C[C@H](N)C(=O)NCC(=O)NCC(=O)N[C@@H](Cc2c[nH]c3ccccc23)C(=O)N[C@@H](CCSC)C(=O)O)cc1`, Activity 0.5%. Against it:
- CC(C)C[C@@H](C(=O)O)N(C)C(=O)[C@H](Cc1c[nH]c2ccccc12)NC(=O)CNC(=O)CNC(=O)[C@@H](N)Cc1ccc(O)cc1 — higher, 4%
- CSCC[C@H](NC(=O)[C@H](Cc1ccccc1)NC(=O)CNC(=O)CNC(=O)[C@@H](N)Cc1ccc(O)cc1)C(=O)O — higher, 100%
- N[C@@H](Cc1ccc(O)cc1)C(=O)NCC(=O)NCC(=O)N[C@@H](Cc1ccccc1)C(=O)N1CCC[C@H]1C(=O)O — higher, 1%
- CC(C)C[C@H](NC(=O)[C@H](Cc1ccccc1)NC(=O)CNC(=O)CNC(=O)[C@@H](N)Cc1ccc(O)cc1)C(=O)O [ENKEPHALIN] — higher, 24%
- CC(C)C[C@@H](C(=O)O)N(C)C(=O)[C@H](Cc1ccccc1)NC(=O)CNC(=O)CNC(=O)[C@@H](N)Cc1ccc(O)cc1 — higher, 70%
- CSCC[C@H](NC(=O)[C@H](Cc1c[nH]c2ccccc12)N(C)C(=O)CNC(=O)CNC(=O)[C@@H](N)Cc1ccc(O)cc1)C(=O)O — higher, 39%
- CC(C)C[C@H](NC(=O)[C@H](Cc1c[nH]c2ccccc12)NC(=O)CNC(=O)CNC(=O)[C@@H](N)Cc1ccc(O)cc1)C(=O)O — higher, 10%
- CSCC[C@H](NC(=O)[C@H](Cc1c[nH]c2ccccc12)NC(=O)CNC(=O)CNC(=O)[C@@H](N)Cc1ccc(O)cc1)C(=O)O (H-YGGWM-OH) — higher, 27%
- COc1ccc(C[C@H](N)C(=O)NCC(=O)NCC(=O)N[C@@H](Cc2ccccc2)C(=O)N[C@@H](CCSC)C(=O)O)cc1 — higher, 2%
- N[C@@H](Cc1ccc(O)cc1)C(=O)NCC(=O)NCC(=O)N[C@@H](Cc1c[nH]c2ccccc12)C(=O)N1CCC[C@H]1C(=O)O — higher, 1%
